Screening data: PubChem BioAssay, several laboratories
tolC growth inh: E. coli tolC mutant growth inhibition; E. coli BW25113 tolC mutant growth, OD615; growth inhibition, % at 10 µM (by protocol); hit rate 2.2% among 65,000; AID 573;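 active = growth inhibition at or above a cutoff equal to the mean over every tested compound plus 3 SD, cut at about 60% in these data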;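 note: growth measured after 20 h incubation at 37 °C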
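Test system: E. coli BW25113 ΔtolC::kan bacteria; incubation: 37 °C, 20 h exposure; medium: LB broth supplemented with 50 µg/mL kanamycin; read-out basis: percent growth inhibition; signal: A615 absorbance measurement; compound: 10 µM final, single dose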
PostGolgi ctrl: yeast control strain growth, post-Golgi counter-screen | efflux-deficient yeast background strain, growth absorbance A615, 16 h | inhibition, % at 10 µM | hit rate 5% among 98,000 | AID 738
E coli WT exp: growth inhibitors of E. coli BW25113 wild type | OD600 absorbance | hit rate 0.15% among 98,000 | AID 710 | growth inhibition, % at 100 µM;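 active = growth inhibition above about 50% at one test dose, limit read from the data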;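 note: growth measured after 20 h incubation at 37 °C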
Cav3 T inh: inhibitors of human Cav3.2 T-type calcium channel; Cav3.2-expressing cells, Fluo-4 calcium fluorescence FDSS; hits give low values; B-score at 10 µM; hit rate 4% among 100,000; AID 449739;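 active = single-dose well whose peak fluorescence ratio is a statistical outlier from its plate by either plate-standardised score or position-corrected B-score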
PTK2B oligo ant: Pyk2 (human) oligomerization antagonism; Q14289; Q293 cells, Pyk2 FERM NanoBiT luminescence; hits give low values; z-score (the deposit names both 25 µM and 10 µM); hit rate 0.83% among 99,000;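 active = Z-score of -3 or lower, scaled per plate to the spread of control and sample wells; inactive = z-score above -3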;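 note: negative z-score means lost luminescence so less FERM oligomerization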
PostGolgi yeast: growth inhibition of a yeast mutant, post-Golgi transport screen. inhibition, % at 10 µM. post-Golgi transport phenotypic cell assay. hit rate 0.9% among 98,000. AID 739;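 note: yeast cells grown in 1536-well plates; yeast grown about 18 h at 30C before absorbance read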
Numbers without * were called inactive; nt = not tested or not shown. Compounds with a hit are over-represented: about 8.7% of the library has one in this group of screens. Cut-off read from the data, not from the text of the source, unless noted: active = inhibition above about 30%; inactive = the rest.

SMILES	tolC growth inh	PostGolgi ctrl	E coli WT exp	Cav3 T inh	PTK2B oligo ant	PostGolgi yeast
CCc1ccc(S(=O)(=O)NCCc2csc(-c3ccccc3)n2)s1	93*	42*	-16	-4.5*	-0.31	16
Cc1cccc(OCC(=O)O/N=C(\N)Cc2ccc(Cl)cc2)c1	nt	-2	3	-0.35	0.23	30*
Fc1ccc(C(c2nnnn2C2CCCC2)N2CCc3ccccc32)cc1 (configuration not stated)	nt	9	-5	nt	-2.4	3
CCN(CC)CCCN(Cc1cc2cc3c(cc2[nH]c1=O)OCCO3)C(=O)Nc1ccc(F)cc1	12	1	2	0.46	-0.01	35*
COc1ccc(-c2nnc(SCC(=O)N(Cc3ccccc3)C(C)(C)C)o2)cc1OC	26	12	-3	-7.1*	-2.3	5
CCCc1cc(C(=O)Nc2cccnc2Cl)no1	nt	30*	7	-0.29	0.28	0
Cc1ccc(-n2cnc3scc(-c4cccs4)c3c2=O)cc1	nt	nt	nt	-1.1	-0.23	nt
Cc1nn(-c2ccccc2)c(C)c1/C=N/NC(=O)c1cc(-c2ccccc2)n[nH]1	nt	10	-15	-3.7	-3*	-6
O=C(COC(=O)C1CCC1)NCc1ccccc1Cl	-12	-9	3	-0.042	0.38	-1
Cc1nn(Cc2cccc(F)c2)c(C)c1NC(=O)c1c([N+](=O)[O-])c(C)nn1C	nt	1	-1	0.098	0.19	1
Cc1nnc(-c2cnn(C)c2N)n1Cc1ccccc1	nt	2	3	-5.1*	-0.02	1
COc1ccc(/C(O)=C2/C(=O)C(=O)N(CCCN(C)C)C2c2ccco2)cc1Cl (configuration not stated)	8	nt	nt	nt	nt	nt
CN(C(=O)CSc1ncccc1C(=O)O)c1ccccc1	1	6	-1	-3.5*	0.2	-1
O=c1[nH]c(NCCCO)nc2c1C1(CCCC1)Cc1ccccc1-2	65*	19	20	-4.1*	-1.2	1
CC(=O)NN1C(=O)/C(=C\c2ccccc2)SC1=S	nt	-4	2	1.1	0.31	5
O=C(c1ccc(-c2ccccc2Cl)s1)N1CCOCC1	nt	nt	nt	-0.12	nt	nt
CC(=O)Nc1ccc(S(=O)(=O)NCCSCc2ccc(Cl)cc2Cl)cc1	nt	15	-4	-3.6	-1.1	6
CC(C)c1ccc(N2C(=O)CSC23C(=O)N2CCCc4cccc3c42)cc1 (configuration not stated)	nt	17	3	-1.6	-0.19	6
O=c1nc(-c2ccccc2)c2ccccc2[nH]1	-18	59*	13	0.014	0.13	0
CCc1nc(SCC(=O)N2CCCc3ccccc32)c2c(=O)n(C)c(=O)n(C)c2n1	-1	nt	nt	nt	nt	nt
CC(C)CNc1cc(=O)n(C)c(=O)n1C	-15	48*	9	0.27	0.87	6
O=C1O/C(=C/C(=O)N2CCOCC2)c2ccccc21	nt	nt	nt	0.16	0.22	nt
Brc1cc2c(cc1Cn1c(-c3cncs3)nc3ccccc31)OCO2	2	7	-3	0.13	-0.96	16
CCOc1ccc2cc(C#N)c(SCC(=O)NC(C)CC)nc2c1 (configuration not stated)	-4	7	-4	-0.008	nt	-7
Cc1oc2c(O)c(O)ccc2c(=O)c1-c1cnn(-c2ccccc2)c1	4	-4	-8	1.1	-1.9	4
SMILES	tolC growth inh	PostGolgi ctrl	E coli WT exp	Cav3 T inh	PTK2B oligo ant	PostGolgi yeast
CCCC(C)C(=O)Nc1ccc(Cl)cn1 (configuration not stated)	6	1	13	0.1	-1.2	-8
CC1CCN(C(=O)CSc2nc3ccccc3c(=O)n2Cc2ccc3c(c2)OCO3)CC1	nt	43*	-18	-4.9*	-0.74	-6
COc1cc(-c2nnc3sc(C4CCCCC4)nn23)cc(OC)c1OC	21	22	-11	-0.65	-1.2	2
Cc1cc(C(=O)OCC(=O)Nc2ccc(F)cc2)c(C)o1	-8	14	12	0.14	0.13	2
CC(C)OC(=O)CSc1nnc(CNc2ccc(Cl)cc2)n1Cc1ccccc1	nt	nt	nt	-6.7*	-0.7	nt
Cc1ccc2ccccc2c1COC(=O)c1nonc1N	-7	74*	-2	-3.4	1.5	-4
C=CCOc1c(Br)cc(CNc2ccc(NC(=O)C(C)C)c(OC)c2)cc1OC	nt	1	7	-3.8*	1.5	-1
O=C(O[C@H]1[C@H](Oc2ccccc2COC(=O)C2(O)C=CCCC2=O)O[C@H](CO)[C@@H](O)[C@@H]1O)c1ccccc1 (some centres not stated)	nt	nt	nt	-4.5*	nt	nt
CC1CCN(C(=O)C2CCN(S(=O)(=O)c3cccc4nonc34)CC2)CC1	nt	31*	0	0.7	0.24	8
CCSc1nnc(NC(=O)c2nn(C(C)C)c(=O)c3ccccc23)s1	38	30*	-4	-0.22	0.27	7
Cn1cc(C[C@H](NC(=O)OC(C)(C)C)C(=O)N[C@@H](CO)Cc2ccccc2)c2ccccc21	nt	nt	nt	-1.1	nt	nt
O=C(CN1CCN(c2ccccn2)CC1)Nc1ccc(Oc2ccccc2)cc1	30	2	-3	-2.8	-0.2	58*
Fc1ccc(Oc2nc(-c3ccccc3)nnc2C(F)(F)F)cc1	nt	17	-4	-0.2	-0.11	-2
O=S(=O)(NCc1ccccc1)c1ccc(S(=O)(=O)N(Cc2ccccn2)C2CCCC2)cc1	nt	nt	nt	-4.1*	-0.35	nt
CCCC1=C(C(=O)OCC)C(c2cc(Cl)cc(OC)c2OCC(=O)OCC)NC(=O)N1 (configuration not stated)	83*	11	6	-5.2*	-3.1*	0
CSC1=C(C#N)C(c2ccccc2Cl)C2=C(CCCC2=O)N1 (configuration not stated)	-7	nt	nt	nt	nt	nt
Cc1ccc2nc(SCC(=O)c3cc(C)n(C)c3C)[nH]c2c1	nt	33*	-6	-0.16	-0.1	1
C=CCOC(=O)/C(=C\c1cccc2ccccc12)NC(=O)c1ccccc1	nt	21	-15	-5.2*	-1.4	0
Cc1nnc(Sc2nc3c(c(=O)n(C)c(=O)n3C)n2Cc2ccc(Cl)cc2)s1	16	nt	nt	nt	nt	nt
COc1ccc(CNC(=O)C2CC(c3cc(C(F)(F)F)cc(C(F)(F)F)c3)=NO2)cc1 (configuration not stated)	nt	nt	nt	-0.035	nt	nt
COc1cccc(C(=O)N(Cc2ccccc2)Cc2cc3cc4c(cc3[nH]c2=O)OCCO4)c1	nt	12	-3	-0.67	-3.3*	-6
CCCCC(=O)Nc1cc(C(=O)NCCc2ccccc2)ccc1Cl	nt	3	-1	0.61	0.59	2
CSc1nc(N2CCOCC2)c2c3c(sc2n1)CCCC3	96*	36*	-2	-2.9	-1.4	11
O=C(NCCc1ccccc1)c1ccc2nc(-c3ccco3)c(-c3ccco3)nc2c1	nt	-13	-6	-11*	-0.4	16
COc1ccc(-c2nc(N)nc(C)c2Oc2ccccc2Br)c(O)c1	35	79*	5	-0.27	-0.73	56*
COc1cc(CN(C(=O)c2ccco2)c2ccc(C)cc2)ccc1O	21	12	29	-0.16	-0.54	-12
